KCNQ1 pot = potentiators or activators of KCNQ1 channel, primary screen, cell-based, thallium flux, high-throughput | Potassium voltage-gated channel subfamily KQT member 1 (Homo sapiens), P51787 | CHO-K1 KCNQ1, thallium flux FluxOR fluorescence; active compounds read high | B-score at 10 µM | hit rate 0.35% among 310,000 | AID 2648, 2010;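 active = fluorescence ratio B-score, a plate-corrected score, at least three library SD, with initial intensity B-score within 5 SD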
Target sequence (P51787 whole entry, looked up): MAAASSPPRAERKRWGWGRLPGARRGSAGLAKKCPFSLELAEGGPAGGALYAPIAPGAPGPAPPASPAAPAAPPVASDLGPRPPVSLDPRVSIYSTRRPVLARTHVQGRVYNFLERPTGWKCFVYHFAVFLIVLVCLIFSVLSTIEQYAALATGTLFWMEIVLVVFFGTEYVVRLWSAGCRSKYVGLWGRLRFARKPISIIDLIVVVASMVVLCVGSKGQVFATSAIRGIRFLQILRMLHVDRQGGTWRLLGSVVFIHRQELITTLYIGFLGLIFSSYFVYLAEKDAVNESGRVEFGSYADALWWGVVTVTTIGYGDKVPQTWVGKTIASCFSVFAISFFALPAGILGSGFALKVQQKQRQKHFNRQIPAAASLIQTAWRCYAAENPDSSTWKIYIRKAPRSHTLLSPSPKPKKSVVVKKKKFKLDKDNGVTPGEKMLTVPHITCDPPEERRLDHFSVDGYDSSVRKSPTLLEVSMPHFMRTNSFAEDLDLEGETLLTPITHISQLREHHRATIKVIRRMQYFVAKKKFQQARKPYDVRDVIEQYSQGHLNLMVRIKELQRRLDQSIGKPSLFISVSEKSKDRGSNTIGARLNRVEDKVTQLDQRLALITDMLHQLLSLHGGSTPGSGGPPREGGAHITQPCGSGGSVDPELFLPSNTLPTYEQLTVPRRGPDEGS
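System: Stable KCNQ1 CHO-K1 line | Incubation: 90 min dye loading and 20 min compound exposure, both at room temperature | Measure: Ratio B score | Medium: Assay buffer for compound exposure, DMSO matched across wells | Compound dosing: Single-concentration screen | Probe or stimulus: K+/Tl+ depolarizing stimulus | Measured by: Kinetic FluxOR fluorescence, 10 s baseline plus 110 s post-stimulus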
KCNK9 block = KCNK9 potassium channel inhibitors, primary screen, HEK293 cells, thallium flux. B-score at 10 µM. hit rate 1.2% among 310,000. Potassium channel subfamily K member 9 (Homo sapiens), Q9NPC2. FluxOR thallium flux fluorescence; active compounds read low;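 active = ratio B-score over 3 SD below the library mean, with starting fluorescence within 5 SD of its mean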;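 also: negative B-score means less thallium flux so channel inhibition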
KCNK3 block = human KCNK3 channel inhibitors, primary screen, CHO cells, FluxOR thallium flux, B-score | B-score at 10 µM | FluxOR fluorescence; active compounds read low | AID 602410, 2012 | Potassium channel subfamily K member 3 (Homo sapiens), O14649 | hit rate 0.84% among 340,000;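 active = B-score under library mean minus 4 SD, starting fluorescence ratio at most library mean plus 5 SD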;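 also: more negative B-score means stronger inhibition of thallium flux through KCNK3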
KCNQ1 inh = inhibitors of human KCNQ1 channel, primary screen, cell-based, thallium flux, high-throughput. Potassium voltage-gated channel subfamily KQT member 1 (Homo sapiens), P51787. CHO-K1 KCNQ1, FluxOR thallium flux fluorescence; active compounds read high. B-score at 10 µM. hit rate 1.3% among 310,000;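 active = compounds whose thallium flux B-score, printed positive for inhibition, exceeds three library SD while starting fluorescence stays within three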;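 also: channel opened by potassium depolarization with thallium stimulus after 20 min compound exposure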
Kir21 block = inhibitors of mouse Kir2.1 inward-rectifier potassium channel | Inward rectifier potassium channel 2 (Mus musculus), P35561 | HEK293-Kir2.1, FluxOR thallium flux fluorescence; active compounds read low | B-score at 10 µM | hit rate 0.85% among 310,000;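 active = fluorescence ratio B-score at or below minus 3 SD of library scores, with starting-brightness B-score within 2 SD, cut at about -4.2 in these data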;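 also: channel flux triggered by added potassium and thallium sulfate stimulus; B-score of peak minus minimum fluorescence over baseline after thallium stimulus; more negative B-score means stronger Kir2.1 block with less thallium influx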
hERG protect = hERG rescue from dofetilide block, primary screen, cell-based, CHO-hERG, FluxOR thallium flux, dofetilide IC70; Voltage-gated inwardly rectifying potassium channel KCNH2 (Homo sapiens), Q12809; dofetilide IC70 present; activation (rescue from dofetilide block), less the hit threshold, % at 10 µM; hit rate 0.51% among 310,000; AID 1511, 2009;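 active = activation above the mean of controls blocked by dofetilide plus 5 SD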;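 also: thallium influx through hERG after potassium depolarization seen as dye fluorescence rise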
KCNK9 inh conf = KCNK9 potassium channel inhibitors, confirmation, HEK293 cells, thallium flux, duplicate. shares compounds with KCNK9 block. FluxOR thallium flux fluorescence. inhibition, % at 10 µM. hit rate 43% among 4,900;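 active = thallium signal inhibited by more than 5 SD of the compound-free buffer control wells, on both duplicate plates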;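 also: 0% = assay buffer control wells without compound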
Kir2-1 spec = mouse Kir2.1 channel inhibition, confirmation, selectivity assay for KCNK9 modulator project, cell-based, HEK293, thallium flux | shares compounds with KCNK9 block | hit rate 4% among 4,900 | Kir2.1 cells, FluxOR thallium flux fluorescence | AID 492993, 2010 | inhibition, % at 10 µM;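 active = thallium signal drop more than 5 SD beyond the mean of the no-compound control wells, seen in both duplicate plates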;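 also: signal is fluorescence rise after thallium addition divided by baseline fluorescence; plate controls were assay buffer only for no effect and full block by chlorpromazine control for full effect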
KCNK9 uninduced = thallium flux in non-induced HEK293 cells, confirmation, counter-screen for KCNK9 inhibitor project, cell-based, second counter screen, non-induced KCNK9-HEK293; shares compounds with KCNK9 block; FluxOR thallium flux; inhibition, % at 10 µM; hit rate 40% among 4,900;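 active = thallium signal drop beyond 5 SD of the untreated control mean, on both duplicate plates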;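 also: plate controls were buffer only IC0 wells for no effect and SID17386958 at its maximal inhibitory level for full effect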
* marks the source's active call; other numbers are inactive results; i = inactive; . = no result given. Only some compounds are listed: those with a hit (about 3.8% of all), similar ones and a draw of the others.

SMILES	KCNQ1 pot	KCNK9 block	KCNK3 block	KCNQ1 inh	Kir21 block	hERG protect	KCNK9 inh conf	Kir2-1 spec	KCNK9 uninduced
COc1ccccc1CN(Cc1cc2cc(C)ccc2[nH]c1=O)Cc1nnnn1Cc1ccco1	i	-8.7*	i	i	-1.68	-6.7	i	i	36.0%*
CCC(=O)N1c2ccc(S(=O)(=O)N3CCN(c4cc(C)ccc4C)CC3)cc2CC1C (stereo not drawn)	i	i	i	i	1.67	-8.9	i	i	i
Cc1ccc(CNC(=O)CCC(=O)N2CC(C)Oc3ccc(Cl)cc32)cc1 (stereo not drawn)	i	i	i	i	0.59	-10.3	.	.	.
Cc1ccc2c(c1)N(C(=O)CCC(=O)NCc1cccc(Br)c1)CC(C)O2 (stereo not drawn)	i	i	i	i	-0.02	-14.6	i	i	i
COC(=O)C1=C(C(=O)OC)SC(=C2C(=S)C(C)(C)N(C(=O)CC(C)C)c3ccccc32)S1	i	-11.1*	i	i	-1.31	-12.5	26.0%*	i	32.0%*
O=S(=O)(c1ccc(Oc2ccc(Br)cc2)cc1)N1CCOCC1	i	i	i	i	0.43	-13.0	i	i	i
c1ccc(CCSc2nccn2-c2ccccc2)cc1	i	i	i	i	-0.01	-7.2	.	.	.
COc1ccc(C(C)=O)cc1COc1ccc(Cl)cc1Cl	i	-14.3*	i	i	0.74	-0.3	50.0%*	i	37.0%*
O=C1CC(C(=O)O)C(c2ccccc2)c2ccccc21 (stereo not drawn)	.	.	i	.	.	.	.	.	.
O=C(NCc1ccccc1)c1onc(CSc2ccc(F)cc2)c1C(=O)NCc1ccccc1	i	i	i	i	-0.45	-4.9	i	i	i
COc1ccc(NS(=O)(=O)c2ccc3oc(SCc4ccc(F)cc4)nc3c2)cc1	i	i	i	i	-0.87	-7.7	i	i	i
CCOC(=O)CNC(=O)C12CC3CC(C1)CC(c1ccc(C)cc1)(C3)C2	i	i	i	i	0.3	-20.2	i	i	i
CC(=O)c1cccc(NC(=S)NNC(=O)c2ccc(C)c([N+](=O)[O-])c2)c1	i	i	i	i	2.18	-7.1	.	.	.
O=c1c2cc(-c3ccccc3)sc2ncn1/N=C/c1ccco1	i	i	i	i	-1.76	-4.2	i	i	i
COC(=O)/C(=C\c1ccc2c(c1)c1ccccc1n2C)NC(=O)c1ccccc1	i	-9.6*	i	i	-0.38	-8.7	35.5%*	i	i
COc1ccc2ccccc2c1CNC(C)c1ccccc1 (stereo not drawn)	i	i	i	i	-5.55*	-1.9	i	i	i
Cc1cccc(-n2ncc3c(N)ncnc32)c1	i	i	i	i	1.24	-4.2	.	.	.
CCN(CC)S(=O)(=O)c1cccc(NC(=O)CCSc2ccc(Cl)cc2)c1	i	i	i	i	-2.77	-10.7	i	i	i
Cc1[nH]n(C(N)=S)c(=O)c1N=Nc1cccc([N+](=O)[O-])c1C	i	i	i	i	0.44	-8.5	i	i	i
CCOC(=O)/C(=N\Nc1ccc(Br)cc1)N1CC(C)OC(C)C1 (stereo not drawn)	i	-18.4*	i	i	1.9	-11.2	75.0%*	i	43.5%*
O=[N+]([O-])c1cccc(/C=N/Nc2nc(N3CCOCC3)nc(N3CCOCC3)n2)c1	i	i	i	i	-1.2	-9.3	.	.	.
OCCNCc1c(OCc2ccc(Cl)cc2)ccc2ccccc12	i	-19*	i	i	-6.85*	-17.6	76.5%*	41.5%*	31.0%*
COc1cccc(CN2CCN(C(=O)c3cc(-c4ccccn4)nc4ccc(Cl)cc34)CC2)c1	i	i	i	i	-1.52	-30.3	i	i	i
Cc1cc(C)c(S(=O)(=O)N2CCC(C(=O)NCc3ccc(Cl)cc3Cl)CC2)c(C)c1	i	i	i	i	0.38	-7.5	i	i	i
Cc1ccc(-c2noc(CN(C(=O)C(c3ccccc3)c3ccccc3)C(C)C)n2)cc1	i	-11.8*	i	i	1.59	-22.9	40.0%*	i	33.0%*
SMILES	KCNQ1 pot	KCNK9 block	KCNK3 block	KCNQ1 inh	Kir21 block	hERG protect	KCNK9 inh conf	Kir2-1 spec	KCNK9 uninduced
CCOC(=O)CSc1nc2c(sc(=S)n2-c2ccccc2OC)c(=O)n1-c1ccccc1OC	i	-10.2*	i	i	2.04	-3.9	i	i	31.0%*
COc1ccc(C2(CNC(=O)c3ccccc3)CCCC2)cc1OC	i	i	i	i	-0.63	0.0	.	.	.
COCCC1CCCCN1Cc1cn(-c2ccccc2)nc1-c1ccc2c(c1)OCO2 (stereo not drawn)	i	i	i	i	-0.77	-11.8	i	i	i
COc1ccc(/C=N/Nc2nc(-c3ccc(Cl)cc3)cc(C(F)(F)F)n2)cc1OC	i	i	i	6*	0.06	-10.0	i	i	i
CCOc1ccccc1C(=O)Nc1cc(Cl)ccc1O	i	-11.8*	i	i	1.97	-11.9	52.5%*	i	36.0%*
Cc1cc(N/N=C/c2ccccc2)nc(NCc2ccccc2)n1	i	i	i	i	0.65	-3.6	.	.	.
O=C(CCN1C(=O)/C(=C\c2ccccc2Cl)SC1=S)Nc1cccnc1	i	i	i	i	2.74	-26.9	.	.	.
O=C(NCCO)c1nc(C(=O)c2ccccc2)c2ccccc2n1	.	.	i	.	.	.	.	.	.
CCOc1ccc(N2C(=O)C3C4C=CC([C@H]5CC45)[C@@H]3C2=O)cc1 (stereo partly drawn)	i	i	i	i	0.64	-9.8	.	.	.
